CSN deneddyl inh – inhibitors of CSN-mediated cullin deneddylation, primary screen, biochemical, fluorescence polarization, uHTS. Purified CSN, SCF-Nedd8-OG deneddylation. inhibition, % at 12.5 µM. COP9 signalosome complex subunit 5 (Homo sapiens), Q92905. 0.38% of 360,000 active;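 active = pattern-corrected inhibition above about 35%, with an unprinted fluorescence ratio check between 0.5 and 1.5, limit read from the data, passing the limit was not always enough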;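 also: 0% = enzyme with substrate and 100% = substrate without enzyme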
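Test system: purified human Csn5 enzyme expressed in HEK293T cells. Amount: 0.24 nM enzyme. Reagent: SCFSkp2-Nedd8OG substrate at 10 nM final. Schedule: 90 min incubation of compound, enzyme and substrate at room temperature. Detection: fluorescence polarization. Read-out: % inhibition of substrate cleavage by Csn5.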
Rpn11 inh – Rpn11 (PSMD14) deubiquitinase inhibitors, primary screen, biochemical, fluorescence polarization, uHTS; 0.59% of 360,000 active; inhibition, % at 20 µM; AID 588493, 2011; human 26S proteasome, Ub4-pepOG fluorescence polarization; 20S core pre-blocked with epoxomicin; 26S proteasome non-ATPase regulatory subunit 14 (Homo sapiens), O00487;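 active = inhibition at 20 µM, scaled to each plate's controls, above about 33%, limit read from the data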
Target sequence (O00487 whole entry, looked up): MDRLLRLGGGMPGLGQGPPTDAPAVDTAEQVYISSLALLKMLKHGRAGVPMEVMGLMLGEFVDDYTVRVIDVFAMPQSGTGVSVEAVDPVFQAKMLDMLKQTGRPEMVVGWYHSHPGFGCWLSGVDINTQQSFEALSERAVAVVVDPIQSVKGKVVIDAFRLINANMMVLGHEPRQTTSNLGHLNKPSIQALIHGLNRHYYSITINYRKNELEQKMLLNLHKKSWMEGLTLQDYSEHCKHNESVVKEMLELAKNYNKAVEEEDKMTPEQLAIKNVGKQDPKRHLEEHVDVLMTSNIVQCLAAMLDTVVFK
Rin1-Abl PPI inh – inhibitors of Rin1-Abl protein binding, primary screen, biochemical, TR-FRET | Tyrosine-protein kinase ABL1 (Homo sapiens) + Ras and Rab interactor 1 (Homo sapiens), … | AID 588664, 2011 | 0.4% of 360,000 active | inhibition, % at 7.35 µM; in the data active = inhibition above about 5%, passing the limit was not always enough
TPT1 inhibitor – Candida albicans TPT1 enzyme inhibitors, primary screen, biochemical, fluorescence polarization; AID 1962, 2009; recombinant caTPT1, FP RNA substrate dephosphorylation; inhibition, % at 5 µM; tRNA 2'-phosphotransferase TPT1 (Candida albicans SC5314); 0.81% of 300,000 active;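 active = inhibition above the mean of all tested compounds plus 3 SD, set per screening campaign, cut at about 24% in these data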;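 also: plate controls were DMSO alone for no effect and ferristatin control at 100 nM for full effect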
HNF4A DNA FP – change in binding of human HNF4A to DNA, primary screen, biochemical, fluorescence polarization, FITC-DNA; Hepatocyte nuclear factor 4-alpha (Homo sapiens), P41235; 1 h; activity change, % at 10 µM; 0.3% of 360,000 active; AID 1224865, 2016; in the data active = activity change above about 30%, passing the limit was not always enough
Neddyl block – inhibitors of cullin neddylation, primary screen, biochemical, TR-FRET, uHTS, NAE and Ubc12; inhibition, % at 25 µM; AID 651699, 2012; 0.58% of 360,000 active; NEDD8-conjugating enzyme Ubc12 (Homo sapiens) + NEDD8-activating enzyme E1 regulatory …; in the data active = inhibition above about 36%
TPT1 inh confirm – Candida albicans TPT1 inhibitors, confirmation, biochemical, fluorescence polarization, triplicate | inhibition, % at 5 µM | 74% of 2,400 active | AID 2149, 2009 | recombinant caTPT1, RNase T1 coupled | shares compounds with TPT1 inhibitor;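 active = inhibition above the primary screen limit, the mean inhibition of all tested compounds plus 3 SD, cut at about 25% in these data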
RNase T1 counter – RNase T1 inhibitors, counter-screen for TPT1 inhibitor project, biochemical, fluorescence polarization; shares compounds with TPT1 inhibitor; RNase T1 cleavage, 1536-well; inhibition, % at 5 µM; 83% of 2,400 active;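 active = inhibition above the solvent-only control well mean plus 3 SD, limit set per screening run, cut at about 23% in these data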;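 also: plate controls were DMSO wells with enzyme for no effect and wells without RNase T1 for full effect; inhibitors block cleavage so intact labeled substrate keeps polarization high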
Target sequence (P00651 whole entry, looked up): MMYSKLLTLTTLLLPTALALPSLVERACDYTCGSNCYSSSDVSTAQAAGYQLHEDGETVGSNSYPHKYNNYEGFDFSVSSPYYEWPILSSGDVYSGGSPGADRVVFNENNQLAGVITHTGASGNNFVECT
* hit, by the source's call; · = no result shown. Compounds with a hit are over-represented: about 2.4% of the library has one in this group of screens.

SMILES | CSN deneddyl inh | Rpn11 inh | Rin1-Abl PPI inh | TPT1 inhibitor | HNF4A DNA FP | Neddyl block | TPT1 inh confirm | RNase T1 counter
COc1ccc(C(=O)/C=C2\NCCc3cc(OC)c(OC)cc32)cc1OC | 3.1 | 24.4 | -1.9 | 53.2* | 10.8 | · | 18.2 | 25.1*
O=c1/c(=C\c2cc([N+](=O)[O-])cc([N+](=O)[O-])c2O)sc2nc3ccccc3n12 | 13.7 | · | 4.2 | 91.2* | 40.2* | -32.3 | 90.9* | 93.3*
Cc1cccc(C)c1-n1c(C)cc(/C=N\Nc2ccc([N+](=O)[O-])cn2)c1C | 23.7 | · | 3.8 | 74.7* | 37.9 | -17.1 | 67.2* | 79.0*
CCOC(=O)c1ccc(NCn2c(=O)oc3ccccc32)cc1 | 27.6 | · | -1.1 | 30.6* | 21.8 | -10.3 | 44.4* | 57.5*
O=C1N/C(=N\S(=O)(=O)Cc2ccccc2)S/C1=C/c1cc([N+](=O)[O-])ccc1O | 20.6 | · | -1.4 | 68.5* | 4.1 | -26.6 | 75.2* | 80.1*
Brc1cccc(-c2nc3ccc(Br)cn3c2Cc2ccsc2)c1 | -1.5 | -4.8 | -0.4 | · | 0.1 | -42.4 | · | ·
O=C(O)C1Nc2ccc(Br)cc2C2C=CCC12 (configuration not stated) | 30.1 | 18.2 | 6.2* | 28.7* | -66.2 | -38.9 | 11.4 | 21.5
CSC1=NSC2=NC(=O)/C(=C/c3coc4ccccc4c3=O)C(=N)N12 | -95.6 | 28.5 | 2.5 | 51.6* | 42.5 | 3.2 | 59.8* | 62.1*
Cc1cccc(NC2SC(=O)N(CC(=O)O)C2=O)c1 (configuration not stated) | 5.4 | 13.8 | -2.6 | -5.7 | 3.9 | 8.1 | · | ·
Cc1ccc2nc(SCC(=O)Nc3ccc4sc(C)nc4c3)c(C#N)cc2c1 | 0.5 | 7.5 | -3.0 | 24.9* | 3.0 | -131.4 | 6.5 | 10.5
CCOc1cc(/C=C2\CN(CC)C/C(=C\c3ccc(O)c(OCC)c3)C2=O)ccc1O | 4.8 | 7.8 | 5.3 | 3.8 | 2.1 | 4.0 | · | ·
O=C(Nc1c(C(=O)N2CCCCC2)cnn1-c1ccccc1)c1ccccc1F | -1.8 | -11.1 | -1.7 | · | 2.4 | -1.9 | · | ·
CC(C)NC(=O)C1CCN(C2CCN(C(=O)/C=C/c3cccs3)CC2)CC1 | -2.8 | -4.8 | -2.6 | 24.9* | 0.7 | -4.3 | 5.6 | 14.6
Cc1cccc(C)c1NC(=O)C(c1ccnc2ccccc12)n1c(=O)c(-c2ccccc2)nc2ccccc21 (configuration not stated) | 2.2 | · | · | · | 0.6 | 20.4 | · | ·
O=C(NC(=S)NCC1CCCO1)c1ccc([N+](=O)[O-])cc1 (configuration not stated) | -2.9 | -0.4 | -2.7 | -4.4 | 1.4 | -36.3 | · | ·
O=C(N/N=C/c1ccc(N2CCOCC2)cc1)c1ccc(O)cc1 | 1.9 | 31.4 | -2.2 | 15.5 | 9.2 | 31.9 | · | ·
COc1ccc(C(=O)/C=C2/Sc3cc4c(cc3N2C)OCO4)cc1 | -9.9 | 17.5 | -0.1 | 0.3 | 23.9 | 14.9 | · | ·
O=C(Nn1c(-c2ccc(F)cc2)nc2ccccc2c1=O)C1CCCCC1 | -2.8 | -0.3 | 1.4 | -0.6 | 0.3 | 6.0 | · | ·
O=C(O)Cc1sc(Nc2ccc(F)cc2)nc1-c1cccs1 | 22.0 | · | -4.7 | 68.2* | 23.4 | -16.0 | 48.6* | 63.3*
CC(CS(=O)(=O)c1ccc2c(c1)NC(=O)CS2)C(=O)NCc1ccccc1Cl (configuration not stated) | 19.7 | 27.1 | -0.9 | 12.1 | -8.9 | -17.1 | · | ·
Oc1c(/C=N/c2ccccn2)sc2ccccc12 | 10.7 | 35.9 | 0.5 | 44.8* | 14.5 | -2.9 | 56.6* | 67.2*
Cn1cc(C(=O)N/N=C/c2c(O)ccc3ccccc23)ccc1=O | 14.2 | 24.8 | -2.5 | 56.6* | 21.4 | 28.5 | 69.9* | 54.0*

Source: PubChem BioAssay
